Assays:
[1] = tested on: Mus musculus; experiment: Rotarod test was used to evaluate neurotoxicity in mice. Toxicity values are reported after 0.5 h. toxicity at 300 mg/kg; - denotes no activity observed at 300 mg/kg toxic; format: organism-based; conditions: in vivo
[2] = tested on: Mus musculus; experiment: Subcutaneous metrazole (scMet) test was conducted and median effective dose was determined at the time of peak anticonvulsant and sedative effect; format: functional; conditions: sc
Outline: (§1)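 Pentylenetetrazol (85 mg/kg in mice, 70 mg/kg in rats) was given subcutaneously in the posterior midline as a 0.5% solution. Compounds were in 30% PEG 400, dosed ip in male Carworth Farms no. 1 mice, or orally in mice and Sprague-Dawley rats. ED50 was read at time of peak effect, using groups of 8–16 animals and ≥3 doses giving 10–90% protection. Probit analysis gave 95% confidence intervals.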

[3] = Protective index is the ratio of TD50 and ED50 values obtained in the maximal electroshock seizure (MES) test.; format: functional
Outline: (§2)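 Protective index = TD50/ED50. Both values are medians from groups of 8–16 animals per dose, with at least three points in the 10–90% effect range, fitted by probit analysis. Each was taken at its own time of peak effect: seizure protection for ED50, neurologic deficit for TD50.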

[4] = Median toxic dose was measured at time of peak neurologic deficit; format: organism-based; conditions: mouse, in vivo
Outline: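 Mice dosed ip in 30% PEG 400. Minimal neurotoxicity was scored by rotorod at the time of peak neurologic deficit. Groups of 8–16 mice were used, with at least three points in the 10–90% range, and TD50 with 95% confidence interval was derived by probit analysis.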

[5] = tested on: Mus musculus; experiment: MES test was performed after Injecting intraperitoneally at the time of peak anticonvulsant effect in phase II test; format: functional; conditions: ip
Outline: (§3)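 Phase II testing in male Carworth Farms no. 1 mice, ip dosing in 30% PEG 400 (0.01 mL/g). Groups of 8–16 mice received a range of doses, giving at least three points in 10–90% protection. ED50 with 95% confidence interval was fitted by probit analysis at the time of peak effect. scMet used pentylenetetrazol 85 mg/kg sc.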

[6] = organism: Mus musculus; experiment: Time taken to reach peak activity was reported; format: functional
Outline: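 Time of peak effect, in hours, was found separately for anticonvulsant activity and for neurotoxicity. ED50 and TD50 were then determined at those times.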

[7] = tested on: Mus musculus; experiment: Subcutaneous metrazole (scMet) test was conducted after Injecting intraperitoneally at the time of peak anticonvulsant in phase II test; format: functional; outline: as §3
[8] = Protective index is the ratio of TD50 and ED50 values obtained in the subcutaneous metrazole (scMet) test.; format: functional; outline: as §2
[9] = tested on: Mus musculus; experiment: Rotarod test was used to evaluate neurotoxicity in mice. Toxicity values are reported after 0.5 hr at 300 mg/kg; Toxic; format: organism-based; set-up: dose 300 mg/kg; conditions: in vivo
[10] = tested on: Mus musculus; experiment: Rotarod test was used to evaluate neurotoxicity in mice. Toxicity values are reported after 4.0 hr toxicity at 300 mg/kg; toxic; format: organism-based; set-up: dose 300 mg/kg; conditions: in vivo
[11] = tested on: Mus musculus; experiment: Rotarod test was used to evaluate neurotoxicity in mice. Values are reported after 0.5 h, at 300 mg/kg; no activity or toxicity up to 300 mg/kg; format: organism-based; conditions: in vivo
[12] = tested on: Mus musculus; experiment: Anticonvulsant activity was determined in maximal electroshock seizure test 4.0 h after administration of 300 mg/kg in (mice/rat); no activity or toxicity up to 300 mg/kg; format: functional, organism-based
[13] = tested on: Mus musculus; experiment: Anticonvulsant activity was determined in Subcutaneous metrazole (scMet) test 0.5 h after administration of 300 mg/kg in (mice/rat); no activity or toxicity up to 300 mg/kg; format: functional, organism-based
[14] = tested on: Mus musculus; experiment: Anticonvulsant activity was determined in maximal electroshock seizure test 0.5 h after administration of 300 mg/kg in (mice/rat); no activity or toxicity up to 300 mg/kg; format: functional, organism-based
[15] = tested on: Mus musculus; experiment: Subcutaneous metrazole (scMet) test was done, 4.0 hr after administration; no activity or toxicity up to 300 mg/kg; format: functional, organism-based; set-up: dose 300 mg/kg
[16] = tested on: Mus musculus; experiment: Rotarod test was used to evaluate neurotoxicity in mice. Toxicity values are reported after 0.5 h.,toxicity at 300 mg/kg; Toxic; format: organism-based; set-up: dose 300 mg/kg; conditions: in vivo
[17] = tested on: Mus musculus; experiment: (§4) Subcutaneous metrazole (scMet) test was conducted and median effective dose was determined at the time of peak anticonvulsant and sedative effect.; format: functional; conditions: sc; outline: as §1
[18] = tested on: Mus musculus; experiment: as §4; format: organism-based; conditions: in vivo; outline: as §1

SMILES: O=C(Cc1nc2ccccc2c(=O)n1-c1ccccc1Cl)c1cccnc1
- Activity [1]: Toxic

SMILES: CCC1(c2ccccc2)NC(=O)N(C)C1=O (stereo not drawn) [MEPHENYTOIN]
- ED50 [2]: 30.5 mg/kg

SMILES: O=C(Cc1nc2ccccc2c(=O)n1-c1ccccc1Br)c1ccncc1
- PI [3]: > 14.7
- TD50 [4]: > 2000 mg/kg
- ED50 [5]: 136 mg/kg
- TPE [6]: 1 h
- ED50 [7]: 19 mg/kg
- PI [8]: >105
- Activity [9]: Toxic
- Activity [10]: Toxic

SMILES: Cc1ccc(-n2c(CC(=O)c3cccnc3)nc3ccccc3c2=O)cc1
- Activity [11]: No activity or toxicity up to 300 mg/kg
- Activity [12]: No activity or toxicity up to 300 mg/kg
- Activity [13]: No activity or toxicity up to 300 mg/kg
- Activity [14]: No activity or toxicity up to 300 mg/kg
- Activity [15]: No activity or toxicity up to 300 mg/kg

SMILES: O=C(Cc1nc2ccccc2c(=O)n1-c1ccc(Br)cc1)c1ccncc1
- Activity [16]: Toxic

SMILES: CCC1(c2ccccc2)C(=O)NC(=O)NC1=O [PHENOBARBITAL]
- ED50 [17]: 13.2 mg/kg

SMILES: CCC1(C)CC(=O)NC1=O (stereo not drawn) [ETHOSUXIMIDE]
- ED50 [18]: 130.4 mg/kg

From ChEMBL document CHEMBL1125085, “Synthesis and anticonvulsant activity of some new 2-substituted 3-aryl-4(3H)-quinazolinones” (J Med Chem, 1990)
